Assay results published in ChEMBL document CHEMBL5252539, “In vitro biological evaluation of new antimycobacterial salicylanilide-tuftsin conjugates” (Eur J Med Chem, 2017).
Values after ≈ are worked out from the molar mass of the structure shown. Active and inactive are the calls of the source. No cut-off for these calls is given here. *1 amine or outer side, *2 acyl side, *3 side chain or, on linkers, in order; H or OH if unused. Where a SMILES comes first, the peptide text is derived from it. [ ]: non-standard residue; d: D form. The star is where a group is joined. X2 = C/C(=N\OCC(=O)*)c1ccc(NC(=O)c2cc(Br)ccc2O)cc1; X1 = C/C(=N\OCC(=O)[*:2])c1ccc(N[*:1])cc1; Palmitoyl = CCCCCCCCCCCCCCCC(=O)*; X3 = O=C(c1cc(Cl)ccc1O)*

Assays:
[1] = system: Mycobacteroides abscessus; test: Antimycobacterial activity against Mycobacterium abscessus ATCC 19977 assessed as reduction in bacterial growth after 7 days by serial dilution method; type: functional; conditions: ATCC 19977, 168 h, time 7 day
Method in brief: (§1)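 MIC determined in Sula semisynthetic medium, pH 6.5, 1 week incubation. Growth inhibition confirmed by plating on Löwenstein-Jensen solid medium and counting CFU. Bacteria inoculated without drug served as growth control.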

[2] = system: HepG2; test: Cytostatic activity against human HepG2 cells assessed as reduction in cell viability incubated for 24 hrs by MTT assay; type: functional, cell-based; conditions: HepG2, 24 h
Method in brief: (§2)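 MTT viability assay after 24 h exposure of MonoMac6 human monocytic cells or HepG2 human hepatocellular carcinoma cells. Top concentration 200 μM. IC50 taken from dose-response curves as the concentration reducing viability to 50% of maximal.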

[3] = system: MONO-MAC-6; test: Cytostatic activity against human MONO-MAC-6 cells assessed as reduction in cell viability incubated for 24 hrs by MTT assay; type: functional, cell-based; conditions: MONO-MAC-6, 24 h; method in brief: as §2
[4] = Selectivity index, ratio of IC50 for cytostatic activity against human MONO-MAC-6 cells to MIC for antimycobacterial activity against Mycobacterium tuberculosis H37Rv ATCC 27294; type: toxicity, cell-based; conditions: read-out: Selectivity Index
Method in brief: (§3)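 MTT assay on MonoMac6 or HepG2 cells after 24 h exposure, top concentration 200 µM. SI = IC50 (µM)/MIC (µM) against H37Rv from the 4-week Sula medium assay.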

[5] = system: Mycobacterium tuberculosis; test: Antimycobacterial activity against Mycobacterium tuberculosis H37Rv ATCC 27294 assessed as reduction in bacterial growth after 28 days by serial dilution method; type: functional; conditions: H37Rv ATCC 27294, 672 h, time 28 day
Method in brief: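 Broth MIC in Sula semisynthetic medium, pH 6.5; 4-week incubation, with 21-day values […] where indicated. Drug-free inoculated bacteria served as growth control. MIC also expressed as drug content (µg/mL) = MIC (µM) × average SAL molar mass × number of SAL per conjugate / 1000.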

[6] = Selectivity index, ratio of IC50 for cytostatic activity against human HepG2 cells to MIC for antimycobacterial activity against Mycobacterium tuberculosis H37Rv ATCC 27294; type: toxicity, cell-based; conditions: read-out: Selectivity Index; method in brief: as §3
[7] = system: Mycobacterium tuberculosis; test: Antimycobacterial activity against Mycobacterium tuberculosis H37Rv ATCC 27294 assessed as reduction in colony forming unit after 28 days by serial dilution method; type: functional, organism-based; conditions: time 28.0 day
Method in brief: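 After the 4-week MIC incubation in Sula semisynthetic medium (pH 6.5), growth inhibition confirmed by plating on Löwenstein-Jensen solid medium and counting colony forming units.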

[8] = system: Mycobacteroides abscessus; test: Antimycobacterial activity against Mycobacterium abscessus ATCC 19977 assessed as reduction in colony forming unit after 7 days by serial dilution method; type: functional, organism-based; conditions: time 7.0 day; method in brief: as §1
[9] = system: Mycobacterium tuberculosis; test: […] antimycobacterial activity against Mycobacterium tuberculosis H37Rv ATCC 27294 infected in human MONO-MAC-6 cells assessed as reduction in colony forming unit at 125 uM for 6 days by colony counting based analysis; type: functional, organism-based; conditions: time 6.0 day
Method in brief: (§4)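 MonoMac6 monolayers infected with H37Rv, then treated with compound at 125 or 250 µM for 3 days. Treatment repeated with fresh compound solution for another 3 days. Intracellular bacteria quantified as CFU against untreated infected cells.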

[10] = system: Mycobacterium tuberculosis; test: […] antimycobacterial activity against Mycobacterium tuberculosis H37Rv ATCC 27294 infected in human MONO-MAC-6 cells assessed as reduction in colony forming unit at 250 uM for 6 days by colony counting based analysis; type: functional, organism-based; conditions: time 6.0 day; method in brief: as §4

O=C(Nc1ccc(Cl)c(Cl)c1)c1cc(Cl)ccc1O
MIC [1]: 3.2 µM (≈ 1.01 µg/mL)
IC50 [2]: 2.4 µM
IC50 [3]: 3.8 µM
selectivity ratio [4]: 2.4
MIC [5]: 1.6 µM (≈ 0.507 µg/mL)
selectivity ratio [6]: 1.5

O=C(Nc1ccc(C(F)(F)F)cc1)c1cc(Cl)ccc1O
MIC [1]: 3.2 µM (≈ 1.01 µg/mL)
IC50 [2]: 5.8 µM
IC50 [3]: 2.2 µM
MIC [5]: 1.6 µM (≈ 0.505 µg/mL)

O=C(Nc1ccc(C(F)(F)F)cc1)c1cc(Br)ccc1O
MIC [1]: 13.9 µM (≈ 5.01 µg/mL)
IC50 [2]: 5.5 µM
IC50 [3]: 2 µM
selectivity ratio [4]: 1.4
MIC [5]: 1.4 µM (≈ 0.504 µg/mL)
selectivity ratio [6]: 3.9

CC(=O)c1ccc(NC(=O)c2cc(Cl)ccc2O)cc1
Activity [7]: Active
MIC [1]: 34.5 µM (≈ 10 µg/mL)
IC50 [2]: 7.9 µM
IC50 [3]: 16.1 µM
selectivity ratio [4]: 1.9
Activity [8]: Active
MIC [5]: 8.6 µM (≈ 2.49 µg/mL)
selectivity ratio [6]: 0.9

O=C(Nc1ccc(Cl)c(Cl)c1)c1cc(Br)ccc1O
MIC [1]: 7 µM (≈ 2.53 µg/mL)
IC50 [2]: 4.1 µM
IC50 [3]: 1.4 µM
selectivity ratio [4]: 1
MIC [5]: 1.4 µM (≈ 0.505 µg/mL)
selectivity ratio [6]: 2.9

C/C(=N\OCC(=O)NCC(=O)N[C@@H](Cc1ccccc1)C(=O)N[C@@H](CC(C)C)C(=O)NCC(=O)N[C@H](C(=O)N[C@@H](CCCCN)C(=O)N1CCC[C@H]1C(=O)N1CCC[C@H]1C(=O)N[C@@H](CCCNC(=N)N)C(=O)O)[C@@H](C)O)c1ccc(NC(=O)c2cc(Br)ccc2O)cc1 [listing 1 of 2 here]
IC50 [2]: 156 µM
IC50 [3]: > 200 µM
selectivity ratio [4]: > 6.8
selectivity ratio [6]: 5.3

C/C(=N\OCC(=O)NCC(=O)N[C@@H](Cc1ccccc1)C(=O)N[C@@H](CC(C)C)C(=O)NCC(=O)N[C@H](C(=O)N[C@@H](CCCCN)C(=O)N1CCC[C@H]1C(=O)N1CCC[C@H]1C(=O)N[C@@H](CCCNC(=N)N)C(=O)O)[C@@H](C)O)c1ccc(NC(=O)c2cc(Br)ccc2O)cc1 [listing 2 of 2 here]
MIC [1]: 147 µM (≈ 200 µg/mL)
MIC [5]: 29.4 µM (≈ 40 µg/mL)

C/C(=N\OCC(=O)N[C@H](C(=O)N[C@@H](CCCCN)C(=O)N1CCC[C@H]1C(=O)N1CCC[C@H]1C(=O)N[C@@H](CCCNC(=N)N)C(=O)O)[C@@H](C)O)c1ccc(NC(=O)c2cc(Br)ccc2O)cc1
MIC [1]: 203 µM (≈ 200 µg/mL)
MIC [5]: 20.3 µM (≈ 20 µg/mL)

O=Cc1ccc(O)c(C(=O)Nc2ccc(C(F)(F)F)cc2)c1
Activity [7]: Active
MIC [1]: 129 µM (≈ 40 µg/mL)
IC50 [2]: 17.6 µM
IC50 [3]: 21.5 µM
selectivity ratio [4]: 0.8
Activity [8]: Active
MIC [5]: 25.9 µM (≈ 8.01 µg/mL)
selectivity ratio [6]: 0.7

C/C(=N\OCC(=O)NCC(=O)N[C@@H](Cc1ccccc1)C(=O)N[C@@H](CC(C)C)C(=O)NCC(=O)N[C@H](C(=O)N[C@@H](CCCCN)C(=O)N1CCC[C@H]1C(=O)N[C@@H](CCCCN)C(=O)NCC(=O)N[C@H](C(=O)N[C@@H](CCCCN)C(=O)N1CCC[C@H]1C(=O)N[C@@H](CCCCN)C(=O)NCC(=O)N[C@H](C(=O)N[C@@H](CCCCN)C(=O)N1CCC[C@H]1C(=O)N[C@@H](CCCCN)C(=O)NCC(=O)N[C@H](C(=O)N[C@@H](CCCCN)C(=O)N1CCC[C@H]1C(=O)N[C@@H](CCCCN)C(=O)NCC(N)=O)[C@@H](C)O)[C@@H](C)O)[C@@H](C)O)[C@@H](C)O)c1ccc(NC(=O)c2cc(Br)ccc2O)cc1
MIC [1]: 70.7 µM (≈ 200 µg/mL)
MIC [5]: 142 µM (≈ 400 µg/mL)

C/C(=N\OCC(=O)NCC(=O)N[C@@H](Cc1ccccc1)C(=O)N[C@@H](CC(C)C)C(=O)NCC(=O)N[C@H](C(=O)N[C@@H](CCCCN)C(=O)N1CCC[C@H]1C(=O)N[C@@H](CCCNC(=N)N)C(=O)O)[C@@H](C)O)c1ccc(NC(=O)c2cc(Br)ccc2O)cc1 [listing 1 of 2 here]
IC50 [2]: 113 µM
IC50 [3]: > 200 µM
selectivity ratio [4]: > 6.3
selectivity ratio [6]: 3.6

C/C(=N\OCC(=O)NCC(=O)N[C@@H](Cc1ccccc1)C(=O)N[C@@H](CC(C)C)C(=O)NCC(=O)N[C@H](C(=O)N[C@@H](CCCCN)C(=O)N1CCC[C@H]1C(=O)N[C@@H](CCCNC(=N)N)C(=O)O)[C@@H](C)O)c1ccc(NC(=O)c2cc(Br)ccc2O)cc1 [listing 2 of 2 here]
MIC [1]: 158 µM (≈ 200 µg/mL)
MIC [5]: 31.6 µM (≈ 40 µg/mL)

C/C(=N\OCC(=O)NCC(=O)N[C@@H](Cc1ccccc1)C(=O)N[C@@H](CC(C)C)C(=O)NCC(=O)N[C@H](C(=O)N[C@@H](CCCCN)C(=O)N1CCC[C@@H]1C(=O)N1CCC[C@H]1C(=O)N[C@H](CCCNC(=N)N)C(=O)O)[C@@H](C)O)c1ccc(NC(=O)c2cc(Br)ccc2O)cc1
Activity [7]: Active
Activity [9]: inactive
Activity [10]: Active
Activity [8]: Active

C/C(=N\OCC(=O)NCC(=O)N[C@@H](Cc1ccccc1)C(=O)N[C@@H](CC(C)C)C(=O)NCC(=O)N[C@H](C(=O)N[C@@H](CCCCN)C(=O)N1CCC[C@@H]1C(=O)N[C@H](CCCNC(=N)N)C(=O)O)[C@@H](C)O)c1ccc(NC(=O)c2cc(Br)ccc2O)cc1
Activity [7]: Active
Activity [9]: Active
Activity [10]: Active
Activity [8]: Active

C/C(=N\OCC(=O)N[C@H](C(=O)N[C@@H](CCCCN)C(=O)N1CCC[C@H]1C(=O)N1CCC[C@@H]1C(=O)N[C@H](CCCNC(=N)N)C(=O)O)[C@@H](C)O)c1ccc(NC(=O)c2cc(Br)ccc2O)cc1
Activity [7]: Active
Activity [9]: Active
Activity [10]: Active
Activity [8]: Active

C/C(=N\OCC(=O)NCCCC[C@H](NC(=O)[C@@H]1CCCN1C(=O)[C@H](CCCCN)NC(=O)[C@@H](NC(=O)CNC(=O)[C@H](CCCCNC(=O)CO/N=C(\C)c1ccc(NC(=O)c2cc(Br)ccc2O)cc1)NC(=O)[C@@H]1CCCN1C(=O)[C@H](CCCCN)NC(=O)[C@@H](NC(=O)[C@H](CCCNC(=N)N)NC(=O)[C@@H]1CCCN1C(=O)[C@H](CCCCN)NC(=O)[C@@H](N)[C@@H](C)O)[C@@H](C)O)[C@@H](C)O)C(=O)NCC(=O)O)c1ccc(NC(=O)c2cc(Br)ccc2O)cc1 (H-TKPRTKPK(X2)GTKPK(X2)G-OH)
Activity [7]: Active
Activity [9]: Active
MIC [1]: 86.9 µM (≈ 200 µg/mL)
IC50 [2]: 95.2 µM
Activity [10]: Active
IC50 [3]: 101 µM
selectivity ratio [4]: 2.9
Activity [8]: Active
MIC [5]: 34.8 µM (≈ 80.1 µg/mL)
selectivity ratio [6]: 2.7

CCCCCCCCCCCCCCCC(=O)NCCCC[C@H](NC(=O)[C@@H]1CCCN1C(=O)[C@H](CCCCN)NC(=O)[C@@H](NC(=O)CO/N=C(\C)c1ccc(NC(=O)c2cc(Cl)ccc2O)cc1)[C@@H](C)O)C(=O)NCC(=O)N[C@H](C(=O)N[C@@H](CCCCN)C(=O)N1CCC[C@H]1C(=O)N[C@@H](CCCCN)C(=O)NCC(=O)N[C@H](C(=O)N[C@@H](CCCCN)C(=O)N1CCC[C@H]1C(=O)N[C@@H](CCCCN)C(=O)NCC(=O)N[C@H](C(=O)N[C@@H](CCCCN)C(=O)N1CCC[C@H]1C(=O)N[C@@H](CCCCN)C(=O)NCC(N)=O)[C@@H](C)O)[C@@H](C)O)[C@@H](C)O (X3-[X1]TKPK(Palmitoyl)GTKPKGTKPKGTKPKG-NH2)
Activity [7]: Active
Activity [9]: Active
MIC [1]: 75.6 µM (≈ 200 µg/mL)
IC50 [2]: 42.9 µM
Activity [10]: Active
IC50 [3]: 16.8 µM
selectivity ratio [4]: 0.2
Activity [8]: Active
MIC [5]: 94.5 µM (≈ 250 µg/mL)
selectivity ratio [6]: 0.5

CCCCCCCCCC(=O)O [DECANOIC ACID]
IC50 [3]: > 200 µM

NNC(=O)c1ccncc1 [ISONIAZID]
Activity [7]: Active
MIC [1]: 292 µM (≈ 40 µg/mL)
Activity [8]: Active
MIC [5]: 1.17 µM (≈ 0.16 µg/mL)

CCCCCCCCCCCCCCCC(=O)O [PALMITIC ACID]
IC50 [3]: 178 µM
